The source of these data is ChEMBL document CHEMBL1121397, “5-substituted 2-amino-6-phenyl-4(3H)-pyrimidinones. Antiviral- and interferon-inducing agents” (1980).

Where only a bound is given, the exact number is not on record here.

The subject of assay [1] is Mus musculus. Description: Tested for in vivo antiviral activity against semliki forest virus in mice after peroral administration. The conditions noted are these: po. It is filed as functional. The procedure, abridged: (§1)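 Mice got a single compound dose by the stated route 18 h before a lethal ip Semliki Forest virus challenge, 24 mice per group. ED50 is the minimum dose protecting 50% of mice, calculated by probit analysis of variance, in mg/kg.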

In assay [2] the test system is Human alphaherpesvirus 1. Description: Protective index was measured on herpes simplex virus type 1(HSV-1) infected mice, at dose of 200 mg/kg/day; ip. Format: functional. The note with it: route intraperitoneal. The procedure, abridged: (§2)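 Mice inoculated ip with 5.6 × 10^4 pfu HSV-1. Compound given ip in saline at the stated (mg/kg)/day at -40, -28, -20, -3 and +3 h relative to infection. Protection index = (control mortality − treated mortality)/control mortality; >0.25 counted as active.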

The test system of assay [3] is L929. The experiment in a line: Serum interferon response from a single ip administration of 800 mg/kg employing a plaque-reduction assay.(VSV on L929 cells). The note with it: route intraperitoneal. Format: functional, Mus musculus. An outline of the steps: (§3)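 Serum interferon measured after one ip dose of 800 mg/kg, titrated by VSV plaque reduction on L929 cells. Peak titre within 24 h scored: +++ ≥2000, ++ ≈500-1000, + ≈50-500, ± ≈10-50 units/mL.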
On the technique in general: In a plaque reduction assay, fewer plaques than in the control indicate reduced infectivity or spread.

In assay [4] the test system is Mus musculus. Description: Tested for in vivo antiviral activity against semliki forest virus in mice after subcutaneous administration. It is filed as functional. The note with it: sc. An outline of the steps:
as §1

Assay [5] has as its system Mus musculus. The experiment in a line: Tested for in vivo antiviral activity against semliki forest virus in mice after intraperitoneal administration. Format: functional. The conditions noted are these: ip. An outline of the steps:
as §1

Assay [6] relates to Human alphaherpesvirus 1. Description: Protective index was measured on herpes simplex virus type 1(HSV-1) infected mice, at a dose of 200 mg/kg/day; ip. Format: functional. The conditions noted are these: route intraperitoneal. The procedure, abridged: as §2
Assay [7] concerns L929. The experiment in a line: Serum interferon response from a single ip administration of 800 mg/kg employing a plaque-reduction assay.(VSV on L929 cells); range 500-1000. It is filed as functional, Mus musculus. The note with it: route intraperitoneal. An outline of the steps: as §3
For assay [8], the system named is Human alphaherpesvirus 1. The experiment in a line: Protective index was measured on herpes simplex virus type 1(HSV-1) infected mice, at a dose of 100 mg/kg/day; ip. It is filed as functional. The note with it: route intraperitoneal.
Assay [9] has as its system Human alphaherpesvirus 1. The experiment in a line: Protective index was measured on herpes simplex virus type 1(HSV-1) infected mice. at dose of 100 mg/kg/day; ip. Format: functional. The conditions noted are these: route intraperitoneal.
The subject of assay [10] is L929. The experiment in a line: Serum interferon response from a single ip administration of 800 mg/kg employing a plaque-reduction assay.(VSV on L929 cells); range 50-500. The note with it: route intraperitoneal. Format: functional, Mus musculus. The procedure, abridged: as §3
The test system of assay [11] is Human alphaherpesvirus 1. The experiment in a line: Protective index was measured on herpes simplex virus type 1(HSV-1) infected mice, at dose of 100 mg/kg/day; ip. Format: functional. The conditions noted are these: route intraperitoneal.
Assay [12] relates to Human alphaherpesvirus 1. The experiment in a line: Protective index was measured on herpes simplex virus type 1(HSV-1) infected mice. at a dose of 200 mg/kg/day, ip. It is filed as functional. The conditions noted are these: route intraperitoneal. The procedure, abridged:
as §2

The test system of assay [13] is Human alphaherpesvirus 1. The experiment in a line: Protective index was measured on herpes simplex virus type 1(HSV-1) infected mice at 150 mg/kg/day. It is filed as functional. The procedure, abridged: as §2

As for `Nc1nc(O)c(Cl)c(-c2ccccc2)n1`, the ED50 in the assay on Mus musculus [1] came out at 90 mg/kg; in the assay on Mus musculus [4] it was 105 mg/kg; in the assay with Mus musculus [5], 100 mg/kg. Further, in the assay on Human alphaherpesvirus 1 [2], the Protection index came to 0.62. Also, in the assay with L929 [3], the Interferon response result is “>=2000 ml”.

As for `CCc1c(O)nc(N)nc1-c1ccccc1`, the Protection index with Human alphaherpesvirus 1 [6] came out at 0.57. Moreover, the ED50 in the assay on Mus musculus [1] was 280 mg/kg; with Mus musculus [4], > 400 mg/kg; with Mus musculus [5], 45 mg/kg. Also, the Interferon response in the assay on L929 [7] came out at 1000 mL.

The compound `CCCc1c(O)nc(N)nc1-c1ccccc1` yielded a Protection index in the assay on Human alphaherpesvirus 1 [8] of 0.13. In the assay on Mus musculus [5], the ED50 was > 400 mg/kg.

`Nc1nc(O)c(I)c(-c2ccccc2)n1`: the Protection index with Human alphaherpesvirus 1 [9] was 0.86. The ED50 with Mus musculus [1] is > 400 mg/kg; with Mus musculus [4], 25 mg/kg; with Mus musculus [5], 50 mg/kg. In addition, the Interferon response in the assay on L929 [10] was 500 mL.

`CCOCCc1c(O)nc(N)nc1-c1ccccc1`: the ED50 is > 400 mg/kg in the assay with Mus musculus [1], > 400 mg/kg with Mus musculus [4] and > 800 mg/kg in the assay with Mus musculus [5]. In the assay with Human alphaherpesvirus 1 [8], the Protection index was 0.15.

Turning to `Cc1c(O)nc(N)nc1-c1ccccc1`, the Interferon response result with L929 [3] was “>=2000 ml”. Further, the Protection index in the assay with Human alphaherpesvirus 1 [11] came to 0.35. In the assay on Mus musculus [5], this compound displayed an ED50 of 185 mg/kg.

In the case of `Cc1nc(N)nc(O)c1I`, the Protection index in the assay on Human alphaherpesvirus 1 [12] came to 0.16. The Interferon response with L929 [7] was determined as 1000 mL. The same compound displayed a 50% effective dose (ED50) in the assay with Mus musculus [5] of 200 mg/kg.

Take `C=CCc1c(O)nc(N)nc1-c1ccccc1`: the Protection index in the assay on Human alphaherpesvirus 1 [6] is reported as 0.43. Also, the values for the ED50 with Mus musculus [1], with Mus musculus [4] and with Mus musculus [5] were > 400 mg/kg, > 400 mg/kg and 95 mg/kg, respectively. The Interferon response with L929 [10] came out at 50 mL.

With `C#CCc1c(O)nc(N)nc1-c1ccccc1`, the ED50 in the assay with Mus musculus [1] was > 400 mg/kg; with Mus musculus [5] it was 130 mg/kg.

Regarding `Cc1nc(N)nc(O)c1Br`, the Interferon response in the assay on L929 [3] amounted to 1000 mL. This compound also returned a Protection index in the assay with Human alphaherpesvirus 1 [13] of 0.4. The ED50 in the assay on Mus musculus [5] worked out at 250 mg/kg.

For `Nc1nc(=O)c(Br)c(-c2ccccc2)[nH]1` [BROPIRIMINE], the ED50 with Mus musculus [1] stood at 100 mg/kg; with Mus musculus [4], 50 mg/kg; in the assay with Mus musculus [5], 100 mg/kg. Besides, the Interferon response result with L929 [3] is “>=2000 ml”.

For orientation: ED50 means the dose at which the effect has come halfway, by size or by number of responders.
